≈ marks a conversion by molar mass, not a printed value.
Each compound was assayed on Staphylococcus aureus (assay: Antibacterial activity against benzylpenicillin-resistant Staphylococcus aureus after 17 hrs by serial two fold dilution method).
Type: functional
In short: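 Agar dilution MIC. Compound was serially diluted twofold in Mueller-Hinton agar. The surface was inoculated with a diluted 18-24-h broth culture […]. Plates were incubated 17 h at 37 °C. MIC was taken as the lowest concentration giving complete or virtually complete inhibition of visible growth.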

Q: With `Cc1nnc(SCC2=C(C(=O)O)N3C(=O)[C@@H](NC(=O)Cn4ccc5ccccc54)[C@H]3SC2)s1` as the compound, how does the MIC read?
A: 0.2 µg/mL (≈ 0.399 µM)

These compounds were tested on Staphylococcus aureus (assay: Antibacterial activity against Staphylococcus aureus after 17 hrs by serial two fold dilution method).
Type: functional
In short: (§1)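 Agar dilution MIC: compound serially diluted twofold in Mueller-Hinton agar. Plate surfaces were inoculated with a suitably diluted 18-24-h broth culture and incubated 17 h at 37 °C. MIC was read as the lowest concentration giving complete or virtually complete inhibition of visible growth.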

Q: With `Cc1nnc(SCC2=C(C(=O)O)N3C(=O)[C@@H](NC(=O)Cn4ccc5ccccc54)[C@H]3SC2)s1` as the compound, how does the MIC read?
A: 0.1 µg/mL (≈ 0.199 µM)

What follows are compounds tested on Staphylococcus epidermidis (assay: Antibacterial activity against Staphylococcus epidermidis after 17 hrs by serial two fold dilution method).
Type: functional
In short: as §1

Q: For `Cc1nnc(SCC2=C(C(=O)O)N3C(=O)[C@@H](NC(=O)Cn4ccc5ccccc54)[C@H]3SC2)s1`, which MIC is on record?
A: 0.4 µg/mL (≈ 0.797 µM)

The compounds below were run on Enterococcus faecalis (assay: Antibacterial activity against Staphylococcus faecalis after 17 hrs by serial two fold dilution method).
Type: functional
In short: as §1

Q: `Cc1nnc(SCC2=C(C(=O)O)N3C(=O)[C@@H](NC(=O)Cn4ccc5ccccc54)[C@H]3SC2)s1` was tested. Which MIC did it give?
A: > 100 µg/mL

The compounds below were run on Streptococcus pneumoniae (assay: Antibacterial activity against Streptococcus pneumoniae after 17 hrs by serial two fold dilution method).
Type: functional
In short: as §1

Q: How did the MIC turn out when `Cc1nnc(SCC2=C(C(=O)O)N3C(=O)[C@@H](NC(=O)Cn4ccc5ccccc54)[C@H]3SC2)s1` was run?
A: ≤ 0.025 µg/mL

The compounds below were run on Streptococcus pyogenes (assay: Antibacterial activity against Streptococcus pyogenes after 17 hrs by serial two fold dilution method).
Type: functional
In short: as §1

Q: With `Cc1nnc(SCC2=C(C(=O)O)N3C(=O)[C@@H](NC(=O)Cn4ccc5ccccc54)[C@H]3SC2)s1` as the compound, how does the MIC read?
A: 0.05 µg/mL (≈ 0.0997 µM)

The compounds below were run on Klebsiella aerogenes (assay: Antibacterial activity against Enterobacter aerogenes after 17 hrs by serial two fold dilution method).
Type: functional

Q: How did the MIC turn out when `Cc1nnc(SCC2=C(C(=O)O)N3C(=O)[C@@H](NC(=O)Cn4ccc5ccccc54)[C@H]3SC2)s1` was run?
A: 100 µg/mL (≈ 199 µM)

Each compound was assayed on Enterobacter cloacae (assay: Antibacterial activity against Enterobacter cloacae after 17 hrs by serial two fold dilution method).
Type: functional

Q: With `Cc1nnc(SCC2=C(C(=O)O)N3C(=O)[C@@H](NC(=O)Cn4ccc5ccccc54)[C@H]3SC2)s1` as the compound, how does the MIC read?
A: 100 µg/mL (≈ 199 µM)

The compounds below were run on Escherichia coli (assay: Antibacterial activity against Escherichia coli after 17 hrs by serial two fold dilution method).
Type: functional
In short: as §1

Q: Which MIC does the source give for `Cc1nnc(SCC2=C(C(=O)O)N3C(=O)[C@@H](NC(=O)Cn4ccc5ccccc54)[C@H]3SC2)s1` here?
A: 50 µg/mL (≈ 99.7 µM)

These compounds were tested on Klebsiella pneumoniae (assay: Antibacterial activity against Klebsiella pneumoniae after 17 hrs by serial two fold dilution method).
Type: functional
In short: as §1

Q: `Cc1nnc(SCC2=C(C(=O)O)N3C(=O)[C@@H](NC(=O)Cn4ccc5ccccc54)[C@H]3SC2)s1` was tested. Which MIC did it give?
A: 50 µg/mL (≈ 99.7 µM)

The compounds below were run on Proteus mirabilis (assay: Antibacterial activity against Proteus mirabilis after 17 hrs by serial two fold dilution method).
Type: functional
In short: as §1

Q: How did the MIC turn out when `Cc1nnc(SCC2=C(C(=O)O)N3C(=O)[C@@H](NC(=O)Cn4ccc5ccccc54)[C@H]3SC2)s1` was run?
A: 50 µg/mL (≈ 99.7 µM)

Each compound was assayed on Proteus vulgaris (assay: Antibacterial activity against Proteus vulgaris after 17 hrs by serial two fold dilution method).
Type: functional
In short: as §1

Q: With `Cc1nnc(SCC2=C(C(=O)O)N3C(=O)[C@@H](NC(=O)Cn4ccc5ccccc54)[C@H]3SC2)s1` as the compound, how does the MIC read?
A: > 100 µg/mL

Each compound was assayed on Providencia stuartii (assay: Antibacterial activity against Providencia stuartii after 17 hrs by serial two fold dilution method).
Type: functional
In short: as §1

Q: `Cc1nnc(SCC2=C(C(=O)O)N3C(=O)[C@@H](NC(=O)Cn4ccc5ccccc54)[C@H]3SC2)s1` was tested. Which MIC did it give?
A: 25 µg/mL (≈ 49.8 µM)

What follows are compounds tested on Pseudomonas aeruginosa (assay: Antibacterial activity against Pseudomonas aeruginosa after 17 hrs by serial two fold dilution method).
Type: functional
In short: as §1

Q: How did the MIC turn out when `Cc1nnc(SCC2=C(C(=O)O)N3C(=O)[C@@H](NC(=O)Cn4ccc5ccccc54)[C@H]3SC2)s1` was run?
A: > 100 µg/mL

What follows are compounds tested on Salmonella (assay: Antibacterial activity against Salmonella schottmuelleri after 17 hrs by serial two fold dilution method).
Type: functional
In short: as §1

Q: For `Cc1nnc(SCC2=C(C(=O)O)N3C(=O)[C@@H](NC(=O)Cn4ccc5ccccc54)[C@H]3SC2)s1`, which MIC is on record?
A: 25 µg/mL (≈ 49.8 µM)

Reference: ChEMBL document CHEMBL3244034, “Semisynthetic cephalosporins. Synthesis and structure-activity relationships of 7-(1-pyrryl)- and 7-(1-indolyl)acetamidocephalosporin derivatives” (1978)
